This is an account of results in ChEMBL document CHEMBL4219228, “Substituent effect of N-benzylated gramine derivatives that prevent the PP2A inhibition and dissipate the neuronal Ca2+ overload, as a multitarget strategy for the treatment of Alzheimer's disease” (Bioorg Med Chem, 2018).

The source made the active and inactive calls. No cut-off for these calls is given here.

Series [1] addresses T1, Serine/threonine-protein phosphatase 2A 55 kDa regulatory subunit B alpha isoform (Homo sapiens) (UniProt P63151).
T1 sequence (whole entry): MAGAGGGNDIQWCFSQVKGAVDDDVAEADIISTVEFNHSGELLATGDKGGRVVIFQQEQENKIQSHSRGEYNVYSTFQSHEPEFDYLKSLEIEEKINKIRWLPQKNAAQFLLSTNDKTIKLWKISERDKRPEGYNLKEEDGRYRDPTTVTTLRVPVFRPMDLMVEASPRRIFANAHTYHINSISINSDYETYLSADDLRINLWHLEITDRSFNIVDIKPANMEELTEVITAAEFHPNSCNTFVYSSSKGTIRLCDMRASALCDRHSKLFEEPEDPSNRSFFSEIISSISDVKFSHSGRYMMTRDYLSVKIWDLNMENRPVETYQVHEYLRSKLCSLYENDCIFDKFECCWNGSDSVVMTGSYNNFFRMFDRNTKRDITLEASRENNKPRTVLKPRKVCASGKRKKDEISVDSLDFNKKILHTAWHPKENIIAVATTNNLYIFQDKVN
The experiment in a line: Reversal of okadaic acid mediated PP2A PR55alpha B regulatory subunit inactivation in human SH-SY5Y cells at 0.1 uM preincubated for 24 hrs followed by cotreatment with PPA2 inhibitor okadaic acid for 18 hrs measured over 30 mins by pNPP based spectrophotometric analysis. It is filed as cell-based. The gist of the method: (§1)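 SH-SY5Y cells were preincubated with compound for 24 h, then exposed for 18 h to okadaic acid 15 nM plus compound in fresh MEM/F12 with 1% FBS. Phosphatase activity was measured by pNPP dephosphorylation for 30 min at 37 °C, reading p-nitrophenolate at 405 nm. Values were normalized to cells not exposed to OA; at least three independent experiments.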

Series [2] addresses Glutamate NMDA receptor (Rattus norvegicus) (UniProt P35439+Q00959+Q00960+Q00961+Q62645+Q8VHN2+Q9R1M7). The experiment in a line: Inhibition of NMDA receptor in rat cortical embryonic neurons assessed as reduction in NMDA-induced cytosolic calcium level at 10 uM by Fluo-4 AM dye based fluorescence assay relative to control. The gist of the method:
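Cortical neurons came from E18 rat embryos (two pregnant rats). They were loaded with Fluo-4/AM (3 µM) in Krebs-HEPES, incubated with compound at 10 µM, then stimulated with NMDA 10 µM, and fluorescence was read at ex 485/em 520 nm. Normalized ΔF is reported as % blockade against vehicle (DMSO 0.1%), with ≥4 independent experiments in triplicate.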

In series [3] the test system is SH-SY5Y. The experiment in a line: Neuroprotective activity against okadaic acid-induced cell death in human SH-SY5Y cells assessed as cell viability at 0.1 uM preincubated for 24 hrs followed by cotreatment with PPA2 inhibitor okadaic acid measured after 20 hrs by MTT assay (reference value: 50.1 +/- 0.2%). Particulars: read-out: Activity. The format is functional. For orientation: Formazan colour is commonly taken as a measure of viable cells.

Series [4] has as its target Voltage-gated calcium channel. The experiment in a line: Inhibition of KCl-induced cytosolic voltage gated calcium channel opening in human SH-SY5Y cells by Fluo-4 AM dye based fluorescence assay. The format is cell-based. The gist of the method: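 Fluo-4/AM-loaded (10 µM) SH-SY5Y cells in Krebs-HEPES received compound at several concentrations before 70 mM K+ depolarization, with readings at ex 485/em 520 nm. ΔF was normalized to vehicle (DMSO 0.1%) cultures. IC50 is the concentration halving ΔF, from a variable-slope non-linear regression of log concentration vs normalized response. Three experiments in triplicate.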

In series [5] the test system is SH-SY5Y. The experiment in a line: Cytotoxicity against human SH-SY5Y cells assessed as cell viability at 3 uM incubated for 48 hrs by MTT assay.
The test system of series [6] is Voltage-gated calcium channel. The experiment in a line: Inhibition of KCl-induced cytosolic voltage gated calcium channel opening in human SH-SY5Y cells at 10 uM by Fluo-4 AM dye based fluorescence assay relative to control. It is filed as cell-based. The gist of the method: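 SH-SY5Y cells were loaded with Fluo-4/AM (10 µM) in Krebs-HEPES and preincubated with compound at 10 µM. They were then depolarized with 70 mM K+, and fluorescence (ex 485/em 520 nm) was monitored in real time. ΔF = (Fx−F0)/(Fmax−Fmin), using Triton X-100 for Fmax and MnCl2 for Fmin. Values are % blockade (100−ΔF) against vehicle (DMSO 0.1%), with ≥4 independent experiments in triplicate.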

The subject of series [7] is SH-SY5Y. The experiment in a line: Cytotoxicity against human SH-SY5Y cells assessed as cell viability at 10 uM incubated for 48 hrs by MTT assay.
Series [8] deals with T1, Serine/threonine-protein phosphatase 2A 55 kDa regulatory subunit B alpha isoform (Homo sapiens). The series is described as follows: Reversal of okadaic acid mediated PP2A PR55alpha B regulatory subunit inactivation in human SH-SY5Y cells assessed as residual activity at 0.1 uM preincubated for 24 hrs followed by cotreatment with PPA2 inhibitor okadaic acid for 18 hrs measured over 30 mins by pNPP based spectrophotometric analysis relative to control. The format is cell-based. The gist of the method: as §1

A word on the inhibition: it is the share of the control response that was lost under treatment. By IC50 is commonly meant the concentration needed to halve the response being measured. Take `Cc1ccc(Cn2cc(CN3CCCCC3)c3cc(C)ccc32)cc1`: the result in series [1] was Active. Moreover, in series [2], the inhibition was 32%. Moreover, the viability at 0.1 µM with SH-SY5Y [3] came out at 67%. For the same molecule, in series [4], the IC50 amounted to 3.6 µM. Besides, the Activity entry in the series on SH-SY5Y [5] is given as “Non-Toxic”. Besides, in series [6], the “inhibition (INH)” value amounted to 94%.
Consider `Cc1ccc2c(c1)c(CN1CCCCC1)cn2Cc1ccc(Cl)cc1`, for which the Activity result in the series with SH-SY5Y [7] was “Toxic”; with SH-SY5Y [5] it was “Non-Toxic”. The outcome in series [1] was Active. In addition, in series [2], the inhibition was determined as 52%. For the same molecule, the viability at 0.1 µM in the series with SH-SY5Y [3] is 67%. Besides, the IC50 in series [4] stood at 3 µM. The “inhibition (INH)” value in series [6] is 95%.
`Cc1ccc2c(c1)c(CN1CCCCC1)cn2Cc1cccc(Cl)c1`: the Activity entry in the series with SH-SY5Y [7] is on record as “Toxic”; with SH-SY5Y [5], “Non-Toxic”. The result in series [1] was Active. The inhibition in series [2] stood at 37%. Besides, the viability at 0.1 µM in the series on SH-SY5Y [3] was determined as 67%. The IC50 in series [4] stood at 2.2 µM. Also, the “inhibition (INH)” value in series [6] was 97%.
With `Cc1ccc2c(c1)c(CN1CCCCC1)cn2Cc1ccccc1[N+](=O)[O-]`, the inhibition in series [2] was 24%. Moreover, the viability at 0.1 µM in the series on SH-SY5Y [3] is 70%. In series [4], the IC50 worked out at 1.8 µM. Further, the Activity result with SH-SY5Y [5] is reported as “Non-Toxic”. Further, in series [6], the “inhibition (INH)” value was determined as 90%.
As to `CC12CC3CC(C)(C1)CC(N)(C3)C2`, in series [2], the inhibition was 41%.
Take `COC(=O)C1=C(C)NC(C)=C(C(=O)OC)C1c1ccccc1[N+](=O)[O-]` [NIFEDIPINE]: the “inhibition (INH)” value in series [6] was 32%.
As to `Cc1ccc2c(c1)c(CN1CCCCC1)cn2Cc1ccccc1`, the result in series [1] was Active. Further, in series [2], the inhibition worked out at 42%. In the series with SH-SY5Y [3], the viability at 0.1 µM stood at 73%. Further, the IC50 in series [4] is 3.4 µM. The “inhibition (INH)” value in series [6] stood at 87%.
Take `Cc1ccc2c(c1)c(CN1CCCCC1)cn2Cc1cccc([N+](=O)[O-])c1`: the inhibition in series [2] was determined as 22%. In addition, the viability at 0.1 µM with SH-SY5Y [3] is 67%. For the same molecule, the half-maximal inhibitory concentration (IC50) in series [4] came out at 3 µM. Besides, in the series on SH-SY5Y [5], the Activity result is listed as “Non-Toxic”. Besides, the “inhibition (INH)” value in series [6] is listed as 90%.
Consider `Cc1ccc2c(c1)c(CN1CCCCC1)cn2Cc1ccc(F)cc1`, for which, in series [1], the result was Active. In addition, the inhibition in series [2] stood at 34%. In addition, the viability at 0.1 µM with SH-SY5Y [3] turned out to be 67%. In addition, the concentration for half-maximal inhibition (IC50) in series [4] stood at 4.8 µM. Further, the Activity was 93% in series [8] and “Non-Toxic” in the series with SH-SY5Y [5]. The “inhibition (INH)” value in series [6] is on record as 79%.
